Laboratory results: ChEMBL document CHEMBL5576140, “Computational Design of Pore-Forming Peptides with Potent Antimicrobial and Anticancer Activities” (J Med Chem, 2024)
One block for each substance: values may come before it. Calls of active or inactive are those of the source. The calls are words filed in the database; no cut-off is given here.

Key:
Staphylococcus aureus [1] = assay: Antimicrobial activity against Staphylococcus aureus NE163 harboring single transposon insertion mutation in aureolysin at 30 uM incubated for 18 hrs relative to control; type: functional
Procedure, shortened: (§1)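 CA-MRSA USA300 LAC derivative JE2 and single transposon insertion mutants derived from JE2, each lacking an extracellular protease gene, were exposed to peptides up to 30 μM. The read-out was percent growth inhibition. Peptides were dissolved in PBS, and tests were run in triplicate.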

Staphylococcus aureus [2] = assay: Antimicrobial activity against Staphylococcus aureus NE1506 harboring single transposon insertion mutation in V8 protease at 30 uM incubated for 18 hrs relative to control; type: functional; procedure, shortened: as §1
Staphylococcus aureus [3] = assay: Antimicrobial activity against Staphylococcus aureus NE934 harboring single transposon insertion mutation in staphopain B at 30 uM incubated for 18 hrs relative to control; type: functional; procedure, shortened: as §1
Staphylococcus aureus [4] = assay: Antimicrobial activity against Staphylococcus aureus NE1740 harboring single transposon insertion mutation in staphopain A at 30 uM incubated for 18 hrs relative to control; type: functional; procedure, shortened: as §1
[5] = Hemolytic activity against human RBC incubated for 1 hr by microplate reader analysis; type: toxicity, cell-based, Erythrocyte; conditions: red blood cells (erythrocytes)
Procedure, shortened: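 Human red blood cells exposed to peptides up to 50 μM; hemolysis measured, IC50 derived where reached.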

[6] = Stability in simulated pore POPC lipid bilayer membrane; type: physicochemical
Procedure, shortened: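 Coarse-grained MD with the "scaled" Martini force field, peptides in POPC membrane, 51 μs. Counts transmembrane peptides at 51 μs. Water beads within 2 nm vertically of membrane centre and peptide–peptide interaction energy averaged over 48–51 μs. Contacts (salt bridge or stacking) scored below 0.8 nm and called stable if present ≥50% of the time.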

Acinetobacter baumannii [7] = assay: Antimicrobial activity against Acinetobacter baumannii CIP7010 incubated for 16 to 20 hrs; type: functional; conditions: time 16-20 hrs
Procedure, shortened: (§2)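 Broth microdilution assay. MIC was taken as the lowest peptide concentration that inhibited visible growth of the bacteria. Peptides were dissolved in PBS, and experiments were run in triplicate.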

Acinetobacter baumannii [8] = assay: Antimicrobial activity against colistin/meropenem-resistant Acinetobacter baumannii GSAB 164 incubated for 18 to 20 hrs by broth microdilution assay; type: functional; conditions: time 18-20 hrs; procedure, shortened: as §2
Mus musculus [9] = assay: Induction of wound healing activity in immunosuppressed Balb/c mouse excisional dorsal wound infection model infected with Acinetobacter baumannii NCTC 13301 assessed as decrease in serocellular crust at about 10 mg/kg treated for 7 days once daily measured after 20 days; type: functional, organism-based; conditions: time 20.0 day
Acinetobacter baumannii [10] = assay: Depolarization of cytoplasmic membrane in Acinetobacter baumannii ATCC 19606 at MIC measured for 45 mins by DiSC3-(5) dye based assay; type: functional, organism-based
Procedure, shortened: (§3)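 Bacteria loaded with membrane-potential dye DiSC3-(5), then treated with peptide at its MIC for the respective strain; depolarization read as rise in dye fluorescence; polymyxin B and levofloxacin as reference antibiotics.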

Mus musculus [11] = assay: Induction of wound healing activity in immunosuppressed Balb/c mouse excisional dorsal wound infection model infected with Acinetobacter baumannii NCTC 13301 assessed as reduction in necrosis of epidermal tissue at wound edges at about 10 mg/kg treated for 7 days once daily; type: functional, organism-based; conditions: time 7.0 day
Acinetobacter baumannii [12] = assay: Induction of outer membrane permeabilization in Acinetobacter baumannii ATCC 19606 measured for 20 mins by NPN uptake assay; type: functional, organism-based
[13] = Toxicity in immunosuppressed Balb/c mouse excisional dorsal wound infection model infected with Acinetobacter baumannii NCTC 13301 assessed as decrease in animal survival at about 10 mg/kg treated for 7 days once daily measured after 45 days; type: organism-based; conditions: in vivo, 1080 h, time 45 day
Escherichia coli [14] = assay: Depolarization of cytoplasmic membrane in Escherichia coli ATCC 11775 at MIC measured for 45 mins by DiSC3-(5) dye based assay; type: functional, organism-based; procedure, shortened: as §3
Enterococcus faecium = assay: Depolarization of cytoplasmic membrane in Enterococcus faecium ATCC 700221 at MIC measured for 45 mins by DiSC3-(5) dye based assay; type: functional, organism-based; procedure, shortened: as §3
[15] = Toxicity against reconstructed human skin model assessed as tissue viability at 50 uM incubated for 1 hr followed by compound washout measured after 42 hrs by MTT assay; type: tissue-based, Skin of body; conditions: read-out: Activity
Procedure, shortened: (§4)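 Reconstructed human epidermis with stratum corneum, per OECD TG 439 skin irritation guideline. Tissues exposed 1 h to peptide at 50 μM, then 42 h post-treatment incubation. Viability read by MTT. Controls were SDS and melittin.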

Klebsiella pneumoniae [16] = assay: Induction of outer membrane permeabilization in Klebsiella pneumoniae ATCC 13883 measured for 20 mins by NPN uptake assay; type: functional, organism-based
Procedure, shortened: (§5)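 Outer-membrane permeabilization of Gram-negative bacteria read as rise in fluorescence of the lipophilic dye NPN, which enters only when outer-membrane integrity is compromised. Peptides applied at their MIC against the respective strain; polymyxin B and levofloxacin as reference antibiotics. Triplicates.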

[17] = Toxicity in immunosuppressed Balb/c mouse excisional dorsal wound infection model infected with Acinetobacter baumannii NCTC 13301 assessed as body weight loss at about 10 mg/kg treated for 7 days once daily measured after 45 days; type: organism-based; conditions: in vivo, 1080 h, time 45 day
Procedure, shortened: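 Excisional dorsal wound model in immunosuppressed mice infected with 5 × 10⁴ cells per mL of A. baumannii. Treated, PBS-treated and untreated groups were compared. Body weight and survival were followed for 45 days.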

Escherichia coli [18] = assay: Antimicrobial activity against Escherichia coli ATCC 25922 incubated for 18 to 20 hrs by broth microdilution assay; type: functional; conditions: time 18-20 hrs; procedure, shortened: as §2
Mus musculus [19] = assay: Induction of wound healing activity in immunosuppressed Balb/c mouse excisional dorsal wound infection model infected with Acinetobacter baumannii NCTC 13301 assessed as reduction in wound expansion at about 10 mg/kg treated for 7 days once daily; type: functional, organism-based; conditions: time 7.0 day
[20] = Toxicity against reconstructed human skin model assessed as irritation at 50 uM incubated for 1 hr followed by compound washout measured after 42 hrs by MTT assay; type: tissue-based, Skin of body; procedure, shortened: as §4
Pseudomonas aeruginosa [21] = assay: Induction of outer membrane permeabilization in Pseudomonas aeruginosa PAO1 measured for 20 mins by NPN uptake assay; type: functional, organism-based; procedure, shortened: as §5
Acinetobacter baumannii [22] = assay: Anti-infective activity against Acinetobacter baumannii ATCC 19606 infected in neutropenic CD-1 mouse deep thigh infection model assessed as reduction in bacterial load at 0.17 mg/kg, ip measured after 4 days; type: functional, organism-based; conditions: time 4.0 day
Procedure, shortened: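 Neutropenic mice infected intramuscularly in right thigh with 10⁶ cells per mL A. baumannii ATCC 19606; single intraperitoneal peptide dose at 10× MIC; bacterial load determined 4 days after treatment (euthanized day 8); n = 6 per group from three inocula; one-way ANOVA with Dunnett's test versus untreated.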

Pseudomonas aeruginosa [23] = assay: Depolarization of cytoplasmic membrane in Pseudomonas aeruginosa PAO1 at MIC measured for 45 mins by DiSC3-(5) dye based assay; type: functional, organism-based; procedure, shortened: as §3
Lipid bilayer = assay: Induction of pore formation in POPC/POPG SLBs at 1 uM measured for 2 hrs by real-time AFM analysis; conditions: filed as activator
Procedure, shortened: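 Real-time AFM topography of supported lipid bilayers of POPC:POPG 1:1 mol/mol, checked defect-free and vesicle-free before peptide addition. P:L 1:500, final peptide 1 μM. Images at 1 × 1 μm², 400 × 400 nm² and 200 × 200 nm², height scale 2 nm. Pores followed over 2 h.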

[24] = Toxicity in neutropenic CD-1 mouse deep thigh infection model infected with Acinetobacter baumannii ATCC 19606 assessed as body weight change at 0.17 mg/kg, ip measured after 4 days; type: organism-based; conditions: in vivo, 96 h, time 4 day
Procedure, shortened: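 Neutropenic mice infected intramuscularly in the right thigh with 10⁶ cells per mL of A. baumannii ATCC 19606. […] Body weight monitored for toxicity. Euthanasia 4 days post-infection (day 8). n = 6 per group, from three inocula.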

Staphylococcus aureus [25] = assay: Depolarization of cytoplasmic membrane in Staphylococcus aureus ATCC 12600 at MIC measured for 45 mins by DiSC3-(5) dye based assay; type: functional, organism-based; procedure, shortened: as §3
Escherichia coli [26] = assay: Antimicrobial activity against Escherichia coli TOP10 at pH 6 to 8; type: functional, organism-based
Procedure, shortened: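 E. coli TOP10 broth microdilution with growth medium at pH 8 and pH 6; MIC taken as lowest concentration inhibiting visible growth.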

Escherichia coli [27] = assay: Induction of outer membrane permeabilization in Escherichia coli ATCC 11775 measured for 20 mins by NPN uptake assay; type: functional, organism-based
Klebsiella pneumoniae [28] = assay: Depolarization of cytoplasmic membrane in Klebsiella pneumoniae ATCC 13883 at MIC measured for 45 mins by DiSC3-(5) dye based assay; type: functional, organism-based; procedure, shortened: as §3
[29] = Stability in human serum assessed as half life at 10 mg/ml by UPLC-MS analysis; type: ADME, cell-free
Procedure, shortened: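 Peptides dissolved in PBS and incubated in 25% human serum. Intact peptide remaining followed over time to at least 6 h; half-life taken as time to 50% stability.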

Substance: H-KKKKLKKILKKLFNFINNLDNNLNDIKNNK-NH2
inhibition at 30 µM (Staphylococcus aureus [1]): < 45%
inhibition at 30 µM (Staphylococcus aureus [2]): < 45%
inhibition at 30 µM (Staphylococcus aureus [3]): < 45%
inhibition at 30 µM (Staphylococcus aureus [4]): < 45%

Substance: H-KKKKLKKILKKLFQFIDQLINDLQNIKKKK-NH2
IC50 at 1 h [5]: > 50 µM

Stability [6]: Stable
Substance: H-KKKKLKKILKKLFQFINQLDNQLQDFKQNK-OH
IC50 at 1 h [5]: > 50 µM

Substance: H-KKKKLKKILKKLFQFINQLDNQLQDIKKKK-NH2
inhibition at 30 µM (Staphylococcus aureus [1]): < 45%
MIC (Acinetobacter baumannii [7]): 0.5 µM
MIC (Acinetobacter baumannii [8]): 1 µM
Activity (Mus musculus [9]): inactive
IC50 at 1 h [5]: > 50 µM
Activity (Acinetobacter baumannii [10]): Active
Activity (Mus musculus [11]): Active
Activity (Acinetobacter baumannii [12]): inactive
Activity [13]: Toxic
Activity (Escherichia coli [14]): Active
Activity (Enterococcus faecium): Active
inhibition at 30 µM (Staphylococcus aureus [2]): < 45%
viability at 1 h, 50 µM [15]: 100%
Activity (Klebsiella pneumoniae [16]): Active
Activity [17]: Toxic
MIC (Escherichia coli [18]): 1 µM
inhibition at 30 µM (Staphylococcus aureus [3]): < 45%
Activity (Mus musculus [19]): Active
Activity [20]: Non-Toxic
Activity (Pseudomonas aeruginosa [21]): Active
Activity (Acinetobacter baumannii [22]): inactive
Activity (Pseudomonas aeruginosa [23]): Active
Activity (Lipid bilayer): Active
Activity [24]: Non-Toxic
Activity (Staphylococcus aureus [25]): Active
Activity (Escherichia coli [26]): Active
Activity (Escherichia coli [27]): Active
inhibition at 30 µM (Staphylococcus aureus [4]): < 45%
Activity (Klebsiella pneumoniae [28]): Active
half-life at 10 mg/ml [29]: > 6 h

Substance: H-KKKKLKKILKKLFQFINQLDNQLQDIKQNK-OH
IC50 at 1 h [5]: > 50 µM
